Measured values pooled from the literature.
Each line is one published result; the experiments were not run side by side.
Effect on: metabolic stability

For `Cc1ccc(F)c2cc(C(=O)N[C@@H]3CCC[C@H](c4ccncc4)C3)[nH]c12`, the scaled CLint was 399 mL/min/kg (mouse, hepatocytes; 0.5 µM, 1 h).
`CCOc1c(O)cc(Br)c2c1CN1CCc3cc(OCC(F)F)c(O)cc3[C@@H]1C2` gave a scaled CLint of 1040 mL/min/kg (mouse, liver S9; 2 µM, pH 7.4).
The scaled CLint of `Cc1cc(NC(=O)Cc2ccc(F)c(C#N)c2)n(CC2CCCCC2)n1` is reported as 2970 mL/min/kg (mouse, liver microsomes).
`Cc1ccc(F)c2cc(C(=O)N[C@@H]3CCC[C@H](N4CCN(S(C)(=O)=O)CC4)C3)[nH]c12` has a scaled CLint of 328 mL/min/kg (mouse, hepatocytes; 0.5 µM, 1 h).
The scaled CLint of `Cc1cc(Cl)c(Cl)cc1NC(=O)c1ccc(N2CCNCC2)c([N+](=O)[O-])c1` is reported as 21 mL/min/kg (CD-1 mouse, liver microsomes; 1 µM, 1 h, pH 7.4).
The scaled CLint of `O=c1ccc2ccc(O)cc2o1` is reported as 2120 mL/min/kg (mouse, liver S9; 2 µM, pH 7.4).
With `Cc1ccc(F)c2cc(C(=O)N[C@@H]3CCC[C@H](N4CCN(C)C(=O)C4)C3)[nH]c12` the scaled CLint was 164 mL/min/kg (mouse, hepatocytes; 0.5 µM, 1 h).
`CC(=O)Nc1cc(Nc2cc(NC3CC3)n3ncc(C#N)c3n2)ccc1N(C)C[C@@H]1CCCN1` has a scaled CLint of 171 mL/min/kg (male CD-1 mouse, hepatocytes; 1 µM, serum-free).
`O=C(Nc1cncc(-c2nc3ccccc3o2)c1)c1ccc(N2CCNCC2)c([N+](=O)[O-])c1` has a scaled CLint of 10 mL/min/kg (CD-1 mouse, liver microsomes; 1 µM, 1 h, pH 7.4).
`CCCN(C)Cc1cc(-c2[nH]c3cccc(F)c3c(=O)c2C)ccc1Cc1ccc(OC(F)(F)F)cc1` has a scaled CLint of 1570 mL/min/kg (mouse, liver microsomes).
For `Cc1ccc(-c2nc3ccccc3s2)cc1NC(=O)c1cc([N+](=O)[O-])c(N2CCN(C)CC2)cc1Cl`, the scaled CLint was 105 mL/min/kg (CD-1 mouse, liver microsomes; 1 µM, 1 h, pH 7.4).
`COc1cc(C2Oc3cc([C@H]4Oc5cc(O)cc(O)c5C(=O)[C@@H]4O)ccc3OC2CO)ccc1O` (stereo partly drawn) has a scaled CLint of 66.5 mL/min/kg (mouse, liver microsomes; 1 µM).
`Cc1ccc(-c2nc3ccccc3s2)cc1NC(=O)c1cc([N+](=O)[O-])c(F)cc1F` gave a scaled CLint of 52 mL/min/kg (CD-1 mouse, liver microsomes; 1 µM, 1 h, pH 7.4).
`CN[C@@H]1CCN(c2ccc(Nc3cc(NC4CC4)n4ncc(C#N)c4n3)cc2NC(C)=O)C1` gave a scaled CLint of 126 mL/min/kg (male CD-1 mouse, hepatocytes; 1 µM, serum-free).
With `O=C(c1ccc(F)cc1)C1CCN(CCn2c(=O)[nH]c3ccccc3c2=O)CC1` the scaled CLint was 376 mL/min/kg (mouse, liver microsomes).
